In ChEMBL document CHEMBL5058577, “EUbOPEN Chemogenomics Library 2 (Multiplex)” (2022):

Test system: HEK-293T
Assay: Multiplex assay against HEK293T
Format: toxicity, cell-based
Settings: human
Summary of the method: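 With compound added, live cells were imaged on a CQ1 microscope at 37°C and 5% CO2; staining with Hoechst33342, BioTracker Green Microtubule Cytoskeleton Dye, MitoTracker Red and Annexin V Alexa Fluor 680 had been done at seeding. The CellPathfinder machine-learning gating scheme split cells into Hoechst high-intensity objects or normal cells, normal cells into healthy, pyknosed or fragmented nuclei, and pyknosed cells into mitotic or apoptotic. The tubulin, mitochondrial-mass and membrane-permeability phenotypes are per cents of healthy-nucleus cells.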

[1] = 12 h, 1 µM, compound concentration 1 uM, replicate 1
[2] = 12 h, 1 µM, compound concentration 1 uM, replicate 2
[3] = 12 h, 10 µM, compound concentration 10 uM, replicate 1
[4] = 12 h, 10 µM, compound concentration 10 uM, replicate 2
[5] = 24 h, 1 µM, compound concentration 1 uM, replicate 1
[6] = 24 h, 1 µM, compound concentration 1 uM, replicate 2
[7] = 24 h, 10 µM, compound concentration 10 uM, replicate 1
[8] = 24 h, 10 µM, compound concentration 10 uM, replicate 2
[9] = 48 h, 1 µM, compound concentration 1 uM, replicate 1
[10] = 48 h, 1 µM, compound concentration 1 uM, replicate 2
[11] = 48 h, 10 µM, compound concentration 10 uM, replicate 1
[12] = 48 h, 10 µM, compound concentration 10 uM, replicate 2

With `Cc1sc2c(c1C)C(c1ccc(Cl)cc1)=N[C@H](CC(=O)OC(C)(C)C)c1nnc(C)n1-2` the “Population Apoptotic (%)” value [1] was 40%, the “Population Fragmented Nuclei (%)” value [1] was 8% and the “Population Healthy Nuclei (%)” value [1] was 80%. The “Population Hoechst High Intensity Objects (%)” value [1] was 8%, the “Population Membrane Permeable-Phenotype (%)” value [1] was 0% and the “Population Mitochondria Different-Phenotype (%)” value [1] was 49%. For the same compound, the “Population Mitotic Cells (%)” value [1] was 60%, the “Population Normal (%)” value [1] was 91% and the “Population Pyknosed Nuclei (%)” value [1] was 10%. For the same compound, the “Population Tubulin-Different-Phenotype (%)” value [1] was 32%, the “Total Cell Count” value [1] was 478 and the “Population Apoptotic (%)” value [2] was 44%. For the same compound, the “Population Fragmented Nuclei (%)” value [2] was 6%, the “Population Healthy Nuclei (%)” value [2] was 76% and the “Population Hoechst High Intensity Objects (%)” value [2] was 9%. For the same compound, the “Population Mitochondria Different-Phenotype (%)” value [2] was 65%, the “Population Mitotic Cells (%)” value [2] was 55% and the “Population Normal (%)” value [2] was 90%. For the same compound, the “Population Pyknosed Nuclei (%)” value [2] was 17%, the “Population Tubulin-Different-Phenotype (%)” value [2] was 26% and the “Total Cell Count” value [2] was 333. The “Population Apoptotic (%)” value [3] was 41%, the “Population Fragmented Nuclei (%)” value [3] was 7% and the “Population Healthy Nuclei (%)” value [3] was 76%. For the same compound, the “Population Hoechst High Intensity Objects (%)” value [3] was 7%, the “Population Membrane Permeable-Phenotype (%)” value [3] was 0% and the “Population Mitochondria Different-Phenotype (%)” value [3] was 74%. The “Population Mitotic Cells (%)” value [3] was 58%, the “Population Normal (%)” value [3] was 92% and the “Population Pyknosed Nuclei (%)” value [3] was 15%. For the same compound, the “Population Tubulin-Different-Phenotype (%)” value [3] was 67%, the “Total Cell Count” value [3] was 395 and the “Population Apoptotic (%)” value [4] was 66%. The “Population Fragmented Nuclei (%)” value [4] was 5%, the “Population Healthy Nuclei (%)” value [4] was 72% and the “Population Hoechst High Intensity Objects (%)” value [4] was 10%. For the same compound, the “Population Mitochondria Different-Phenotype (%)” value [4] was 90%, the “Population Mitotic Cells (%)” value [4] was 33% and the “Population Normal (%)” value [4] was 89%. The “Population Pyknosed Nuclei (%)” value [4] was 21%, the “Population Tubulin-Different-Phenotype (%)” value [4] was 70% and the “Total Cell Count” value [4] was 303. For the same compound, the “Population Apoptotic (%)” value [5] was 32%, the “Population Fragmented Nuclei (%)” value [5] was 10% and the “Population Healthy Nuclei (%)” value [5] was 76%. The “Population Hoechst High Intensity Objects (%)” value [5] was 5%, the “Population Membrane Permeable-Phenotype (%)” value [5] was 0% and the “Population Mitochondria Different-Phenotype (%)” value [5] was 29%. For the same compound, the “Population Mitotic Cells (%)” value [5] was 68%, the “Population Normal (%)” value [5] was 94% and the “Population Pyknosed Nuclei (%)” value [5] was 13%. For the same compound, the “Population Tubulin-Different-Phenotype (%)” value [5] was 19%, the “Total Cell Count” value [5] was 609 and the “Population Healthy Nuclei (%)” value [6] was 82%. For the same compound, the “Population Hoechst High Intensity Objects (%)” value [6] was 6%, the “Population Mitochondria Different-Phenotype (%)” value [6] was 43% and the “Population Mitotic Cells (%)” value [6] was 67%. For the same compound, the “Population Normal (%)” value [6] was 93%, the “Population Pyknosed Nuclei (%)” value [6] was 6% and the “Population Tubulin-Different-Phenotype (%)” value [6] was 11%. For the same compound, the “Total Cell Count” value [6] was 479, the “Population Apoptotic (%)” value [7] was 41% and the “Population Fragmented Nuclei (%)” value [7] was 8%. The “Population Healthy Nuclei (%)” value [7] was 68%, the “Population Hoechst High Intensity Objects (%)” value [7] was 4% and the “Population Membrane Permeable-Phenotype (%)” value [7] was 0%. The “Population Mitochondria Different-Phenotype (%)” value [7] was 64%, the “Population Mitotic Cells (%)” value [7] was 58% and the “Population Normal (%)” value [7] was 95%. The “Population Pyknosed Nuclei (%)” value [7] was 23%, the “Population Tubulin-Different-Phenotype (%)” value [7] was 46% and the “Total Cell Count” value [7] was 468. The “Population Apoptotic (%)” value [8] was 49%, the “Population Fragmented Nuclei (%)” value [8] was 3% and the “Population Healthy Nuclei (%)” value [8] was 76%. For the same compound, the “Population Hoechst High Intensity Objects (%)” value [8] was 6%, the “Population Membrane Permeable-Phenotype (%)” value [8] was 1% and the “Population Mitochondria Different-Phenotype (%)” value [8] was 76%. The “Population Mitotic Cells (%)” value [8] was 50%, the “Population Normal (%)” value [8] was 93% and the “Population Pyknosed Nuclei (%)” value [8] was 19%. The “Population Tubulin-Different-Phenotype (%)” value [8] was 47%, the “Total Cell Count” value [8] was 378 and the “Population Apoptotic (%)” value [9] was 18%. The “Population Fragmented Nuclei (%)” value [9] was 11%, the “Population Healthy Nuclei (%)” value [9] was 80% and the “Population Hoechst High Intensity Objects (%)” value [9] was 3%. The “Population Membrane Permeable-Phenotype (%)” value [9] was 1%, the “Population Mitochondria Different-Phenotype (%)” value [9] was 16% and the “Population Mitotic Cells (%)” value [9] was 81%. For the same compound, the “Population Normal (%)” value [9] was 96%, the “Population Pyknosed Nuclei (%)” value [9] was 7% and the “Population Tubulin-Different-Phenotype (%)” value [9] was 10%. For the same compound, the “Total Cell Count” value [9] was 1012, the “Population Apoptotic (%)” value [10] was 30% and the “Population Fragmented Nuclei (%)” value [10] was 14%. For the same compound, the “Population Healthy Nuclei (%)” value [10] was 79%, the “Population Hoechst High Intensity Objects (%)” value [10] was 4% and the “Population Membrane Permeable-Phenotype (%)” value [10] was 0%. The “Population Mitochondria Different-Phenotype (%)” value [10] was 21%, the “Population Mitotic Cells (%)” value [10] was 69% and the “Population Normal (%)” value [10] was 95%. The “Population Pyknosed Nuclei (%)” value [10] was 5%, the “Population Tubulin-Different-Phenotype (%)” value [10] was 12% and the “Total Cell Count” value [10] was 685. The “Population Apoptotic (%)” value [11] was 31%, the “Population Fragmented Nuclei (%)” value [11] was 9% and the “Population Healthy Nuclei (%)” value [11] was 73%. The “Population Hoechst High Intensity Objects (%)” value [11] was 3%, the “Population Membrane Permeable-Phenotype (%)” value [11] was 0% and the “Population Mitochondria Different-Phenotype (%)” value [11] was 47%. The “Population Mitotic Cells (%)” value [11] was 68%, the “Population Normal (%)” value [11] was 96% and the “Population Pyknosed Nuclei (%)” value [11] was 16%. For the same compound, the “Population Tubulin-Different-Phenotype (%)” value [11] was 19%, the “Total Cell Count” value [11] was 641 and the “Population Apoptotic (%)” value [12] was 55%. For the same compound, the “Population Fragmented Nuclei (%)” value [12] was 8%, the “Population Healthy Nuclei (%)” value [12] was 76% and the “Population Hoechst High Intensity Objects (%)” value [12] was 5%. For the same compound, the “Population Mitochondria Different-Phenotype (%)” value [12] was 66%, the “Population Mitotic Cells (%)” value [12] was 44% and the “Population Normal (%)” value [12] was 94%. The “Population Pyknosed Nuclei (%)” value [12] was 15%, the “Population Tubulin-Different-Phenotype (%)” value [12] was 28% and the “Total Cell Count” value [12] was 525.
